Screening results (PubChem BioAssay)
TAAR1 antagonist – human TAAR1 antagonists, primary screen, Fluo-8 calcium fluorescence, CHO RD-HGA16 cells. Trace amine-associated receptor 1 (Homo sapiens), Q96RJ0. antagonist. inhibition, % at 3 µM. 360,000 compounds, 1.5% hits;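 active means inhibition above a per-plate cutoff, the mean inhibition of test compounds on that plate plus 3 SD, cut at about 49% in these data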;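 further: 0% = DMSO plus EC80 beta-PEA response and 100% = DMSO alone without agonist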
Target sequence (Q96RJ0 whole entry, looked up): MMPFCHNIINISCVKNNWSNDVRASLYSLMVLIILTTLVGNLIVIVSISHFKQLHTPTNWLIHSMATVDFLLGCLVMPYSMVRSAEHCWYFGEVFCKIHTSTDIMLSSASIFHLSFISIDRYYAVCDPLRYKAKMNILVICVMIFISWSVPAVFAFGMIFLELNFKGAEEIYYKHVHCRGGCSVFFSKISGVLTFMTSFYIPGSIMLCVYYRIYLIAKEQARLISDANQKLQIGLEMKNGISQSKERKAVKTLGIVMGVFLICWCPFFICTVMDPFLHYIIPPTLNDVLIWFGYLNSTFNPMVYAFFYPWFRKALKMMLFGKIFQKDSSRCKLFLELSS
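Assay system: CHO-derived RD-HGA16 cells stably expressing human TAAR1 plus Gα16. Timing: 140 s kinetic read after compound, 140 s after agonist. Technique: kinetic Fluo-8 calcium fluorescence measurement. Measure: % inhibition of agonist calcium response.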
TAAR1 agonist – human TAAR1 agonists, primary screen, Fluo-8 calcium fluorescence, CHO RD-HGA16 cells | activation, % at 3 µM | AID 624467, 2012 | Trace amine-associated receptor 1 (Homo sapiens), Q96RJ0 | vehicle wells 0%, saturating PEA agonist 100% | 360,000 compounds, 0.99% hits;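 active means activation above the mean activation of all test compounds in the run plus 3 SD, cut at about 38% in these data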
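Assay system: CHO-derived RD-HGA16 cells with stable Gα16 and human TAAR1; timing: 17-24 h seeding, 75 min 37 °C dye, 30 min RT; read-out: % activation from peak over basal fluorescence ratio, DMSO-to-PEA scaled; measured by: kinetic Fluo-8 calcium fluorescence; benchmarks: low control DMSO, high control PEA (EC100); doses: 3 µM single concentration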
OXTR potentiate – human OXTR potentiators, primary screen, fluorescence, CHO-OTR cells, Fluo-8 calcium. Oxytocin receptor (Homo sapiens), P30559. Fluo-8 calcium fluorescence, potentiator mode; 0% = oxytocin EC15, 100% = EC100. activation, % at 3 µM. 320,000 compounds, 0.061% hits. AID 2445, 2010;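 active means activation above that plate's cutoff, the mean activation of tested compounds plus 3 SD, cut at about 6.6% in these data, passing the limit was not always enough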;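 further: 100% uses oxytocin at 75 nM as the full agonist control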
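assay system = CHO-OTR cells, human receptor | schedule = compound 6 min at room temperature before oxytocin, 100 s read | detection = Fluo-8 intracellular calcium fluorescence, ex 470-495, em 515-575 nm | evaluation = normalized max/min fluorescence ratio, % activation | control set = EC15 oxytocin alone as 0%, 75 nM oxytocin (EC100) as 100%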
OXTR ag – human OXTR agonists, primary screen, fluorescence, CHO-OTR cells, Fluo-8 calcium. Oxytocin receptor (Homo sapiens), P30559. activation, % at 3 µM. 320,000 compounds, 0.32% hits. Fluo-8 calcium fluorescence; normalized: DMSO 0%, oxytocin 100%;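 active means activation above the mean of all tested compounds plus 3 SD, cutoff set per screening run, cut at about 20% in these data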;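 further: peak over basal fluorescence ratio from a 100 s FLIPR kinetic read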
V1aR counter – agonists of human V1a receptor, primary screen, counter-screen for OXTR agonist project, fluorescence, CHO-V1R cells. AID 2797, 2010. activation, % at 3 µM. 320,000 compounds, 0.25% hits. Vasopressin V1a receptor (Homo sapiens), P37288. Fluo-8 calcium fluorescence, agonist mode; 0% DMSO, 100% 3 nM vasopressin;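 active means activation above the mean activation of all tested compounds plus 3 SD, per screening run, cut at about 20% in these data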;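 further: signal is peak over basal fluorescence ratio across a 100 second FLIPR read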
Target sequence (P37288 whole entry, looked up): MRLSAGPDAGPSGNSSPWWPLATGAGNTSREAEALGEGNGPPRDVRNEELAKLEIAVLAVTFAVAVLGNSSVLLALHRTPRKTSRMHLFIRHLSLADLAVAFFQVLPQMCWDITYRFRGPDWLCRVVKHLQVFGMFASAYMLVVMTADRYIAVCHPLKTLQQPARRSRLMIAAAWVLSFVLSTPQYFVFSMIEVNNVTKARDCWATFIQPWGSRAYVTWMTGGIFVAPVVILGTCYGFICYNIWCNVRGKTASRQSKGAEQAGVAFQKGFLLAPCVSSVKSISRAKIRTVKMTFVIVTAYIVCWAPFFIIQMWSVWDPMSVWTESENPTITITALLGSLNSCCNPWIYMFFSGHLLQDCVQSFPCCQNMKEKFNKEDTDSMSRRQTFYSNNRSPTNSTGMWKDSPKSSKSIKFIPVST
TAAR1 ag confirm – human TAAR1 agonists, retest of hits, confirmation, Fluo-8 calcium fluorescence, CHO RD-HGA16 cells; scaled: DMSO 0%, maximal phenethylamine 100%; 2,400 compounds, 82% hits; activation, % at 3 µM; shares compounds with TAAR1 agonist;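 active means activation above a cutoff set at the run's mean compound activation plus 3 SD, cut at about 39% in these data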
Ga16 ag counter – nonselective calcium mobilization agonists, CHO-Ga16 cells, counter-screen for hTAAR1 agonist project, cell-based, fluorescence, CHO-Ga16 parental line; AID 651787, 2012; shares compounds with TAAR1 agonist; activation, % at 3 µM; Fluo-8 calcium fluorescence; normalized to maximal ATP response, DMSO zero; 2,400 compounds, 50% hits;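 active means activation above the run cutoff, the mean activation over all tested wells plus 3 SD, cut at about 12% in these data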;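 further: 0% = DMSO wells and 100% = maximal ATP response on the peak over basal ratio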
TAAR1 desens – TAAR1 desensitization by agonist hits, confirmation, counter-screen for TAAR1 agonist project, cell-based, fluorescence, tachyphylaxis; shares compounds with TAAR1 agonist; CHO RD-HGA16 hTAAR1, Fluo-8 calcium, beta-PEA response inhibition; inhibition, % at 3 µM; 2,400 compounds, 46% hits;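 active means inhibition above the run cutoff, the mean inhibition of all test compounds plus 3 SD, cut at about 49% in these data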;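 further: beta-PEA stimulus applied at its EC80; loss of beta-PEA calcium signal after compound pretreatment read as receptor desensitization; 0% = DMSO with beta-PEA at EC80 and 100% = DMSO alone without agonist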
Ga16 antag count – inhibition of ATP-evoked calcium response in CHO-Ga16 cells, counter-screen for TAAR1 agonist project, cell-based, fluorescence; 2,400 compounds, 39% hits; shares compounds with TAAR1 agonist; inhibition, % at 3 µM; CHO-Ga16 ATP-induced calcium, Fluo-8 fluorescence;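 active means inhibition above the plate's mean compound inhibition plus 3 SD, computed per plate, cut at about 22% in these data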;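 further: 0% = EC80 ATP with DMSO and 100% = DMSO wells without ATP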
Active calls of the source: *; / = no result shown; ! = repeats disagree. A selection: hits, their analogues and other compounds. The true share with any hit is near 2.3%.

SMILES	TAAR1 antagonist	TAAR1 agonist	OXTR potentiate	OXTR ag	V1aR counter	TAAR1 ag confirm	Ga16 ag counter	TAAR1 desens	Ga16 antag count
O=C(Nc1ccccc1)c1cc(C2CCCCN2S(=O)(=O)c2ccc(F)cc2F)on1 (configuration not stated)	-2.3	0.3	/	/	/	/	/	/	/
COc1ccc(NC(=O)N2CCc3ccccc3C2)cc1	-11.3	51.7*	/	/	/	46.7*	0.7	-2.0	-3.1
C[C@H](NC(=O)c1ncn2c1c(=O)[nH]c1ccc(Br)cc12)c1ccccc1	-20.3	1.8	/	/	/	/	/	/	/
CN(C)S(=O)(=O)Oc1cccc(C(=O)Nc2cccc(Cl)c2)c1	48.1	16.9	-16.2	9.2	6.4	/	/	/	/
CCc1ccccc1NC(=S)N(CCN(C)C)Cc1cccs1	-3.1	0.7	2.5	2.4	1.8	/	/	/	/
Cc1nc(N)nc(N)c1/C=C/C(C)(C)c1ccc(Cl)cc1	40.5	53.5*	/	/	/	71.9*	41.8*	72.2*	48.0*
CCOc1ccc(NC(=O)N2CCc3ccccc3C2)cc1	-3.2	50.7*	1.6	-1.6	-0.1	54.2*	-0.4	12.3	12.3
COC(=O)Cn1cnc2c(oc3ccccc32)c1=O	/	/	0.4	0.7	1.1	/	/	/	/
COc1cccc(Nc2nc(C(N)Cc3ccc(C(F)(F)F)cc3)cs2)n1 (configuration not stated)	28.3	60.3*	/	/	/	51.9*	38.4*	54.5*	58.6*
CC(=O)c1cccc(NC(=O)CSc2ccc(-c3sc(C)nc3C)nn2)c1	19.7	6.1	-10.0	1.8	6.2	/	/	/	/
COC1OC(c2ccccc2)=C(c2cnc(N)nc2)c2ccc(F)cc21 (configuration not stated)	5.6	0.7	/	/	/	/	/	/	/
CC(C)[C@H](NC(=O)C1CCCC1)C(=O)N1CCC[C@H]1C(=O)NCCc1ccccc1Cl	75.0*	86.9*	/	/	/	85.4*	-1.4	86.8*	3.2
COc1cc(OC)c(-n2cc(-c3ccc(OC)c(OC)c3)[nH]c2=S)cc1Cl	34.8	96.0*	/	/	/	2.0	2.3	1.1	5.2
CC(C)(C)CN1CCNC(=O)C1CC(=O)NCCc1ccccc1C(F)(F)F (configuration not stated)	-0.8	17.4	-10.8	-0.1	0.2	/	/	/	/
O=c1[nH]cc(S(=O)(=O)N2CCN(c3ccccc3F)CC2)c(=O)[nH]1	14.3	-0.7	/	/	/	/	/	/	/
c1ccc(CNc2c(C3CCNCC3)nc3scc(-c4ccccc4)n23)cc1	-21.4	1.7	/	/	/	/	/	/	/
O=C(Cc1ccc(Cl)cc1)NC(=S)Nc1ccccc1N1CCOCC1	52.0*	64.9*	-16.9	1.4	13.5	71.7*	44.1*	57.1*	33.6*
Cc1cccc(C(=O)N2CCC[C@H]2C(=O)N2CCC[C@H]2C(=O)NCc2ccncc2)c1	-1.3	4.2	/	/	/	/	/	/	/
Cc1ccccc1Oc1ccc(Oc2ccccc2C)nn1	28.0	60.1*	-6.5	-1.3	-0.7	-2.3	0.3	-10.3	-2.0
OC(c1ccccc1)(c1ccccc1)C1CCN(CCCOc2ccc(-c3ccncc3)cc2)CC1	53.1*	41.8*	/	/	/	45.8*	26.9*	54.3*	36.2*
COc1cccc(-c2nc(CS(=O)(=O)CC(=O)NCCc3ccccc3)c(C)o2)c1	29.2	70.8*	-3.6	2.4	3.6	94.0*	20.7*	67.3*	12.2
NC(Cc1ccc(C(F)(F)F)cc1)c1csc(Nc2nccc(C(F)(F)F)n2)n1 (configuration not stated)	41.4	60.6*	/	/	/	43.0*	19.5*	40.2	22.8*
COc1ccc(NC(=O)COC(=O)C2COc3ccccc3O2)cc1OC (configuration not stated)	-2.4	6.2	/	/	/	/	/	/	/
COc1ccc(CC(N)c2csc(Nc3cccc(OC)n3)n2)cc1 (configuration not stated)	26.4	61.3*	/	/	/	70.7*	29.9*	35.2	28.8*
COC(=O)[C@]12C[C@H](CC(=O)NCCc3ccccc3OC)C(=O)N(Cc3ccc4c(c3)OCO4)C1=C[C@H](COCc1ccccc1)O[C@@H]2C	/	/	/	/	/	/	6.0	/	12.3
SMILES	TAAR1 antagonist	TAAR1 agonist	OXTR potentiate	OXTR ag	V1aR counter	TAAR1 ag confirm	Ga16 ag counter	TAAR1 desens	Ga16 antag count
CC1(C)CCC(=O)N2CC[C@H]3C[C@H](OC(=O)Nc4ccccc4)C[C@@H]1[C@H]32	10.3	58.3*	-2.6	4.0	4.5	52.0*	5.1	16.2	10.5
CC(=O)c1ccc2c3c(cccc13)C(=O)N(CCc1ccccc1)C2=O	/	/	-4.9	-0.4	-0.1	/	2.5	/	9.1
COC(=O)c1cc2c(c3c4cc(OC)ccc4n(S(=O)(=O)c4cccc(C)c4)c13)C(=O)N(Cc1ccccc1OC)C2	-42.4	-0.8	/	/	/	/	/	/	/
COc1ccc(C)cc1S(=O)(=O)NCC(c1ccco1)N1CCc2ccccc2C1 (configuration not stated)	-14.6	42.0*	-10.4	-1.9	-1.6	62.2*	1.5	19.2	10.2
CCn1c(C)nc2cc(C(=O)NNC(=S)Nc3ccc(Cl)cc3)ccc21	2.4	54.4*	0.1	-0.1	-0.3	61.4*	3.8	33.2	8.7
CN(C)c1ccc(/C=C/C(=O)c2cccc(Br)c2)cc1	108.7*	327.8*	-9.8	94.4*	154.7*	125.7*	125.5*	84.7*	83.0*
Cc1onc(-c2ccccc2)c1C(=O)NNC(=S)NC(=O)/C=C/c1cccs1	68.5*	114.7*	-11.1	29.1*	24.2*	107.0*	94.0*	78.8*	61.8*
COc1cccc(Nc2nc(C(N)Cc3ccc(F)cc3)cs2)n1 (configuration not stated)	24.5	61.6*	/	/	/	38.4*	20.4*	23.3	28.9*
COc1cccc(C(CC2=CCCCC2)NC(=O)C(F)(F)F)c1 (configuration not stated)	2.1	2.0	/	/	/	/	/	/	/
